Assay results reported in ChEMBL document CHEMBL3120107, “Cytotoxic cardiac glycosides and coumarins from Antiaris toxicaria” (2014).
≈ marks a conversion by molar mass, not a printed value.

Key:
[1] = Cytotoxicity against human […] cells assessed as growth inhibition after 72 hrs by SRB assay; format: functional; conditions: for EC50: Homo sapiens, HCT9, 72 h, read-out: ED50 (the source's name)
In short: (§1)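 Sulforhodamine B assay run by NCI-validated procedure. Cells grown at 37 °C under humidified 5% CO2 in RPMI-1640 with 25 mM HEPES, […] (w/v) sodium bicarbonate, 10% (v/v) FBS and 100 μg/mL kanamycin. Compounds came from DMSO stocks, with final DMSO ≤ 1% (v/v). Continuous exposure for 72 h. ED50 (μg/mL, 50% cell-number reduction) interpolated from dose-response data. Triplicate tests. Doxorubicin served as positive control.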

PC-3 = assay: Cytotoxicity against human PC3 cells assessed as growth inhibition after 72 hrs by SRB assay; format: functional; conditions: for EC50: Homo sapiens, PC-3, 72 h, read-out: ED50 (the source's name); in short: as §1
[2] = Cytotoxicity against human U87MG cells assessed as growth inhibition after 72 hrs by SRB assay; format: functional, U-87MG ATCC; conditions: for EC50: Homo sapiens, U-87 MG, 72 h, read-out: ED50 (the source's name); in short: as §1
KB = assay: Cytotoxicity against human KB cells assessed as growth inhibition after 72 hrs by SRB assay; format: functional; conditions: for EC50: Homo sapiens, KB, 72 h, read-out: ED50 (the source's name); in short: as §1
SK-MEL-2 = assay: Cytotoxicity against human SK-MEL-2 cells assessed as growth inhibition after 72 hrs by SRB assay; format: functional; conditions: for EC50: Homo sapiens, SK-MEL-2, 72 h, read-out: ED50 (the source's name); in short: as §1
1A9 = assay: Cytotoxicity against human 1A9 cells assessed as growth inhibition after 72 hrs by SRB assay; format: functional; conditions: for EC50: Homo sapiens, 1A9, 72 h, read-out: ED50 (the source's name); in short: as §1
MCF7 = assay: Cytotoxicity against human MCF7 cells assessed as growth inhibition after 72 hrs by SRB assay; format: functional; conditions: for EC50: Homo sapiens, MCF7, 72 h, read-out: ED50 (the source's name); in short: as §1
[3] = Cytotoxicity against human KBVIN cells assessed as growth inhibition after 72 hrs by SRB assay; format: functional; conditions: for EC50: Homo sapiens, KBVIN, 72 h, read-out: ED50 (the source's name); in short: as §1
CAKI-1 = assay: Cytotoxicity against human CAKI-1 cells assessed as growth inhibition after 72 hrs by SRB assay; format: functional; conditions: for EC50: Homo sapiens, CAKI-1, 72 h, read-out: ED50 (the source's name); in short: as §1
A549 = assay: Cytotoxicity against human A549 cells assessed as growth inhibition after 72 hrs by SRB assay; format: functional; conditions: for EC50: Homo sapiens, A549, 72 h, read-out: ED50 (the source's name); in short: as §1

SMILES	EC50 [1]	EC50 (PC-3)	EC50 [2]	EC50 (KB)	EC50 (SK-MEL-2)	EC50 (1A9)	EC50 (MCF7)	EC50 [3]	EC50 (CAKI-1)	EC50 (A549)	ED50 [1]	ED50 (PC-3)	ED50 [2]	ED50 (KB)	ED50 (SK-MEL-2)	ED50 (1A9)	ED50 (MCF7)	ED50 [3]	ED50 (CAKI-1)	ED50 (A549)
CO[C@H]1[C@@H](O[C@H]2CC[C@]3(C=O)[C@H]4CC[C@]5(C)[C@@H](C6=CC(=O)OC6)CC[C@]5(O)[C@@H]4CC[C@]3(O)C2)O[C@H](C)[C@@H](O)[C@H]1O (stereo in doubt; 23) [STROPHATHOJAVOSIDE]	0.085 µg/mL (≈ 0.151 µM)	0.063 µg/mL (≈ 0.112 µM)	0.043 µg/mL (≈ 0.0762 µM)	0.081 µg/mL (≈ 0.143 µM)	0.063 µg/mL (≈ 0.112 µM)	0.013 µg/mL (≈ 0.023 µM)	0.024 µg/mL (≈ 0.0425 µM)	0.05 µg/mL (≈ 0.0885 µM)	0.014 µg/mL (≈ 0.0248 µM)	0.015 µg/mL (≈ 0.0266 µM)										
C[C@@H]1O[C@H](O[C@H]2CC[C@@]3(C(=O)O[C@@H]4O[C@H](CO)[C@@H](O)[C@H](O)[C@H]4O)[C@H](CC[C@@H]4[C@@H]3CC[C@]3(C)[C@@H](C5=CC(=O)OC5)CC[C@]43O)C2)[C@H](O)[C@H](O)[C@H]1O [ANTIAROSIDE F]	3.4 µg/mL (≈ 4.77 µM)	0.89 µg/mL (≈ 1.25 µM)	4.5 µg/mL (≈ 6.31 µM)	1.8 µg/mL (≈ 2.53 µM)	0.32 µg/mL (≈ 0.449 µM)	0.97 µg/mL (≈ 1.36 µM)	1.3 µg/mL (≈ 1.82 µM)	2.2 µg/mL (≈ 3.09 µM)	1.2 µg/mL (≈ 1.68 µM)	0.54 µg/mL (≈ 0.758 µM)										
C[C@@H]1O[C@H](O[C@H]2CC[C@@]3(C=O)[C@H](CC[C@@H]4[C@@H]3CC[C@]3(C)[C@@H](C5=CC(=O)OC5)CC[C@]43O)C2)[C@H](O)[C@H](O)[C@H]1O [MALAYOSIDE]	0.18 µg/mL (≈ 0.337 µM)	0.11 µg/mL (≈ 0.206 µM)	0.37 µg/mL (≈ 0.692 µM)	0.3 µg/mL (≈ 0.561 µM)	0.62 µg/mL (≈ 1.16 µM)	0.076 µg/mL (≈ 0.142 µM)	0.19 µg/mL (≈ 0.355 µM)	0.32 µg/mL (≈ 0.599 µM)	0.073 µg/mL (≈ 0.137 µM)	0.08 µg/mL (≈ 0.15 µM)										
C[C@]12CC[C@H]3[C@@H](CC[C@@H]4C[C@@H](O)CC[C@@]43CO)[C@@]1(O)CC[C@@H]2C1=CC(=O)OC1	0.46 µg/mL (≈ 1.18 µM)	0.15 µg/mL (≈ 0.384 µM)	0.5 µg/mL (≈ 1.28 µM)	0.45 µg/mL (≈ 1.15 µM)	0.7 µg/mL (≈ 1.79 µM)	12 µg/mL (≈ 30.7 µM)	0.21 µg/mL (≈ 0.538 µM)	0.5 µg/mL (≈ 1.28 µM)	0.11 µg/mL (≈ 0.282 µM)	0.05 µg/mL (≈ 0.128 µM)										
C[C@]12CC[C@H]3[C@@H](CC[C@]4(O)C[C@@H](O)CC[C@]34CO)[C@@]1(O)CC[C@@H]2C1=CC(=O)OC1 [STROPHANTHIDOL]	6.4 µg/mL (≈ 15.7 µM)	0.81 µg/mL (≈ 1.99 µM)	2.9 µg/mL (≈ 7.13 µM)	2.7 µg/mL (≈ 6.64 µM)	0.57 µg/mL (≈ 1.4 µM)	0.66 µg/mL (≈ 1.62 µM)	0.69 µg/mL (≈ 1.7 µM)	3 µg/mL (≈ 7.38 µM)	0.67 µg/mL (≈ 1.65 µM)	0.14 µg/mL (≈ 0.344 µM)										
CO[C@H]1[C@@H](O[C@H]2CC[C@]3(C=O)[C@H]4CC[C@]5(C)[C@@H](C6=CC(=O)OC6)CC[C@]5(O)[C@@H]4CC[C@]3(O)C2)O[C@H](C)[C@@H](O)[C@H]1O (stereo in doubt; 21) [STROPHATHOJAVOSIDE]											0.067 µg/mL (≈ 0.119 µM)	0.052 µg/mL (≈ 0.0921 µM)	0.078 µg/mL (≈ 0.138 µM)	0.066 µg/mL (≈ 0.117 µM)	0.064 µg/mL (≈ 0.113 µM)	0.013 µg/mL (≈ 0.023 µM)	0.042 µg/mL (≈ 0.0744 µM)	0.051 µg/mL (≈ 0.0903 µM)	0.014 µg/mL (≈ 0.0248 µM)	0.016 µg/mL (≈ 0.0283 µM)
C[C@@H]1O[C@H](O[C@H]2CC[C@]3(C=O)[C@H]4C[C@@H](O)[C@]5(C)[C@@H](C6=CC(=O)OC6)CC[C@]5(O)[C@@H]4CC[C@]3(O)C2)[C@H](O)[C@H](O)[C@H]1O	0.066 µg/mL (≈ 0.116 µM)	0.05 µg/mL (≈ 0.0882 µM)	0.071 µg/mL (≈ 0.125 µM)	0.067 µg/mL (≈ 0.118 µM)	0.065 µg/mL (≈ 0.115 µM)	0.014 µg/mL (≈ 0.0247 µM)	0.018 µg/mL (≈ 0.0318 µM)	0.061 µg/mL (≈ 0.108 µM)	0.015 µg/mL (≈ 0.0265 µM)	0.013 µg/mL (≈ 0.0229 µM)										
C[C@H]1O[C@H](O[C@H]2CC[C@]3(C=O)[C@H]4CC[C@]5(C)[C@@H](C6=CC(=O)OC6)CC[C@]5(O)[C@@H]4CC[C@]3(O)C2)[C@H](O)[C@H](O[C@@H]2O[C@H](CO)[C@@H](O)[C@H](O)[C@H]2O)[C@@H]1O [GLUCOSTROPHALLOSIDE]	0.13 µg/mL (≈ 0.182 µM)	0.084 µg/mL (≈ 0.118 µM)	0.15 µg/mL (≈ 0.21 µM)	0.12 µg/mL (≈ 0.168 µM)	0.12 µg/mL (≈ 0.168 µM)	0.057 µg/mL (≈ 0.08 µM)	0.096 µg/mL (≈ 0.135 µM)	0.083 µg/mL (≈ 0.116 µM)	0.065 µg/mL (≈ 0.0912 µM)	0.038 µg/mL (≈ 0.0533 µM)										
C[C@H]1O[C@@H](O[C@H]2CC[C@]3(C)[C@H]4CC[C@]5(C)[C@@H](C6=CC(=O)OC6)CC[C@]5(O)[C@@H]4CC[C@]3(O)C2)[C@H](O)[C@H](O)[C@H]1O [ANTIAROSIDE A]	0.09 µg/mL (≈ 0.168 µM)	0.078 µg/mL (≈ 0.145 µM)	0.15 µg/mL (≈ 0.28 µM)	0.0097 µg/mL (≈ 0.0181 µM)	0.073 µg/mL (≈ 0.136 µM)	0.02 µg/mL (≈ 0.0373 µM)	0.063 µg/mL (≈ 0.117 µM)	0.068 µg/mL (≈ 0.127 µM)	0.018 µg/mL (≈ 0.0335 µM)	0.044 µg/mL (≈ 0.082 µM)										
